Measurements as given in ChEMBL document CHEMBL2169800 (J Med Chem, 2012).
The source made the active and inactive calls. The calls are words filed in the database; no cut-off is given here.

Key:
[1] = biological target: T1, Prostaglandin G/H synthase 1 (Ovis aries, UniProt P05979); assay: Inhibition of ovine COX1 pre-incubated for 10 mins before arachidonic acid substrate addition by enzyme immunoassay
T1 sequence (P05979 whole entry): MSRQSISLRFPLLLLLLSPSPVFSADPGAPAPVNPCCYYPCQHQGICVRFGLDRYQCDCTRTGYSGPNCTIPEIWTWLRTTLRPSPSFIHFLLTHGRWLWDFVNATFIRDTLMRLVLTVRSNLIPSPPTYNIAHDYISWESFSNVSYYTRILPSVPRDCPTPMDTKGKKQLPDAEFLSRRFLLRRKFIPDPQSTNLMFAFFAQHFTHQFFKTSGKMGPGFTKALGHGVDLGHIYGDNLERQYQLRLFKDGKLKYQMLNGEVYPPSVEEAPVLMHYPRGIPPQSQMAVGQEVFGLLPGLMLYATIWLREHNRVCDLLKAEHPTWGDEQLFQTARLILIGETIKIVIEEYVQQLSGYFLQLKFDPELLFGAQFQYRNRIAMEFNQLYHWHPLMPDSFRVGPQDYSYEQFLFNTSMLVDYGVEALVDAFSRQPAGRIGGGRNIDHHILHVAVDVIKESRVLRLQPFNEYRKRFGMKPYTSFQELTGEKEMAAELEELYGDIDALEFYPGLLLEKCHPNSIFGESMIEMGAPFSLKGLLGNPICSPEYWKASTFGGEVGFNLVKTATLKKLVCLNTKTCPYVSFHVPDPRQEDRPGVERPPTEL
Procedure, shortened: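 Ovine COX-1 pre-incubated with inhibitor for 10 min at 37 °C, then 5 μM arachidonic acid for 2 min at 37 °C. Stopped with HCl; PGH2 reduced to PGF2α with SnCl2 and measured by competitive EIA (PG antibody, PG-acetylcholinesterase conjugate), absorbance at 412 nm.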

[2] = biological target: T2, Prostaglandin G/H synthase 2 (Homo sapiens, UniProt P35354); assay: Inhibition of human COX2 pre-incubated for 10 mins before substrate addition by enzyme immunoassay
T2 sequence (P35354 whole entry): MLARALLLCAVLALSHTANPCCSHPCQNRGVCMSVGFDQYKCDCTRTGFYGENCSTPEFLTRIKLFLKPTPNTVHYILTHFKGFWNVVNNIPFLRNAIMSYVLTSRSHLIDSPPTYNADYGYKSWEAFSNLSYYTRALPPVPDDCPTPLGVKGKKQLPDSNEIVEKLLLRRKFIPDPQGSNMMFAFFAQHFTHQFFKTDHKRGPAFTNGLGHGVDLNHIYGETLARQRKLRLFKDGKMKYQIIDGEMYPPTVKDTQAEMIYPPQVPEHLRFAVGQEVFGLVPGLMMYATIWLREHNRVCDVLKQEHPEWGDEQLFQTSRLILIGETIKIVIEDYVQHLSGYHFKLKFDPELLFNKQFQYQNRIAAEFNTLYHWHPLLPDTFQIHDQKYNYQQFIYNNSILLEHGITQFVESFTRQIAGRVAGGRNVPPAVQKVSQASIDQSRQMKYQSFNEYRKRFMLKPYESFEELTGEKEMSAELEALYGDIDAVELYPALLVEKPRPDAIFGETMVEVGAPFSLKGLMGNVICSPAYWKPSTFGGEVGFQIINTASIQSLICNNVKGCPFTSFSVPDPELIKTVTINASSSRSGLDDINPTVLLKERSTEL

[3] = biological target: T3, Fatty-acid amide hydrolase 1 (Rattus norvegicus, UniProt P97612); assay: Inhibition of FAAH in rat brain homogenates pre-incubated for 10 mins before addition of [3H]anandamide and [3H]AEA substrates for 30 mins by liquid scintillation counting; assay type: tissue-based
T3 sequence (P97612 whole entry): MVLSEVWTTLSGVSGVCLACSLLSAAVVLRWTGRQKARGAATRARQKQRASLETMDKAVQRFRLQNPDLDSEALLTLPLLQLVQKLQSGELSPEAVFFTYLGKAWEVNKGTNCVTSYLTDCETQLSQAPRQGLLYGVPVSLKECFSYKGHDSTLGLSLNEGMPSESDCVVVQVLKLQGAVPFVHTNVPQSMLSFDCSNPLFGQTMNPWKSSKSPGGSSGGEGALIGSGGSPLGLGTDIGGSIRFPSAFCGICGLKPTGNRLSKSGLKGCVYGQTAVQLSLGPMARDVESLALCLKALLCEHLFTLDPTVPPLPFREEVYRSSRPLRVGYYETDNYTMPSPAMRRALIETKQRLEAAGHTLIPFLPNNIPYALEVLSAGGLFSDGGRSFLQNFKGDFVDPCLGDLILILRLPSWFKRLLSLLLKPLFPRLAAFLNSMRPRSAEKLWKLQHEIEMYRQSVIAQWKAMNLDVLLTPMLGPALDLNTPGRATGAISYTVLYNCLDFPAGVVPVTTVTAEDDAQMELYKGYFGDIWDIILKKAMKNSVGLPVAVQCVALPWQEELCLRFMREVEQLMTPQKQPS
Procedure, shortened: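 Rat whole-brain homogenate (50 ug protein/sample) in 50 mM TRIS pH 7.4, 0.05 % fatty acid free BSA; inhibitor pre-incubated 10 min, then 1 uM unlabelled AEA plus 0.6 nM [3H]-AEA added for 30 min at 37°C. Stopped with cold 1:1 CHCl3/MeOH; aqueous phase counted.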

[4] = biological target: T4, Fatty-acid amide hydrolase 1 (Rattus norvegicus) (UniProt P97612); details: Brain, 30 uM
T4 sequence (whole entry): T3 sequence (P97612 whole entry)

[5] = biological target: T4, Fatty-acid amide hydrolase 1 (Rattus norvegicus); assay: Potency index, ratio of IC50 for carprofen to IC50 for compound against FAAH in rat brain homogenates pre-incubated for 10 mins before addition of [3H]anandamide and [3H]AEA substrates for 30 mins by liquid scintillation counting; assay type: tissue-based

| IC50 [3] | SMILES | IC50 [1] [µM] | IC50 [2] [µM] | IC50 ([3]; read-out: IC50) [µM] | inhibition [4] | Ratio IC50 [5] |
| --- | --- | --- | --- | --- | --- | --- |
| – | COc1ccccc1Cn1c2ccc(Cl)cc2c2ccc(C(C)C(=O)O)cc21 (racemic) | > 100 | > 100 | > 100 | inactive | – |
| – | CCCCCCS(=O)(=O)n1c2ccc(Cl)cc2c2ccc(C(C)C(=O)O)cc21 (racemic) | > 100 | > 100 | 50.3 | – | – |
| – | CCCCCCNC(=O)n1c2ccc(Cl)cc2c2ccc(C(C)C(=O)O)cc21 (racemic) | > 100 | > 100 | 3.2 | – | – |
| – | CNC(=O)n1c2ccc(Cl)cc2c2ccc(C(C)C(=O)O)cc21 (racemic) | > 100 | > 100 | > 100 | – | – |
| – | CCCCNC(=O)n1c2ccc(Cl)cc2c2ccc(C(C)C(=O)O)cc21 (racemic) | > 100 | > 100 | > 100 | – | – |
| – | CCCCCCCCNC(=O)n1c2ccc(Cl)cc2c2ccc(C(C)C(=O)O)cc21 (racemic) | 15.4 | > 100 | 26.8 | – | – |
| – | CC(C(=O)O)c1ccc2c3cc(Cl)ccc3n(C(=O)Nc3ccc(Cl)cc3)c2c1 (racemic) | 41.3 | > 100 | 102 | – | – |
| – | CCCCCCN(C)C(=O)n1c2ccc(Cl)cc2c2ccc(C(C)C(=O)O)cc21 (racemic) | > 100 | > 100 | > 100 | – | – |
| – | CC(C(=O)O)c1ccc2c3cc(Cl)ccc3n(C(=O)NC3CCCCC3)c2c1 (racemic) | > 100 | > 100 | > 100 | – | – |
| – | CCCCCCOC(=O)n1c2ccc(Cl)cc2c2ccc(C(C)C(=O)O)cc21 (racemic) | 17.2 | > 100 | 31.6 | – | – |
| – | CC(=O)n1c2ccc(Cl)cc2c2ccc(C(C)C(=O)O)cc21 (racemic) | > 100 | > 100 | > 100 | – | – |
| – | CC(C(=O)O)c1ccc2c3cc(Cl)ccc3n(C(=O)c3ccccc3)c2c1 (racemic) | > 100 | > 100 | 25.4 | – | – |
| – | CC(C(=O)O)c1ccc2c3cc(Cl)ccc3n(C(=O)c3ccc(Cl)cc3)c2c1 (racemic) | 74.3 | 72.3 | 22 | – | – |
| – | CC(C(=O)O)c1ccc2c(c1)[nH]c1ccccc12 (racemic) | > 100 | > 100 | 4.6 | – | – |
| – | COC(=O)C(C)c1ccc2c(c1)[nH]c1ccc(Cl)cc12 (racemic) | > 100 | > 100 | 22.1 | – | – |
| – | CC(C(=O)NCCO)c1ccc2c(c1)[nH]c1ccc(Cl)cc12 (racemic) | > 100 | > 100 | > 100 | – | – |
| – | CC(C(=O)Nc1ccccc1)c1ccc2c(c1)[nH]c1ccc(Cl)cc12 (racemic) | > 100 | > 100 | 2.9 | – | 26 |
| – | CC(C(=O)O)c1ccc2c3cc(Cl)ccc3n(S(=O)(=O)c3ccc(Cl)cc3)c2c1 (racemic) | > 100 | > 100 | 4.8 | – | – |
| – | CC(C(=O)O)c1ccc2c(c1)[nH]c1ccc(Cl)cc12 (racemic) [CARPROFEN] | 22.3 | – | – | – | – |
| Not Active | CC(C)Cc1ccc(C(C)C(=O)O)cc1 (stereo not drawn) [IBUPROFEN] | – | – | – | – | – |
